The text below walks through data of ChEMBL document CHEMBL1240369, “Antiviral efficacy of the novel compound BIT225 against HIV-1 release from human macrophages” (Antimicrob Agents Chemother, 2010).

The test system of data set [1] is MDM. As to the kind of experiment: Inhibition of Vpu ion channel in 0.01 MOI HIV1 Ba-L infected in 14 days differentiated human MDM cells assessed as number of gag copy. Type of data set: cell-based. Conditions: Human immunodeficiency virus 1. A digest of the protocol: (§1)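 MDM differentiated for 7, 10 or 14 days were infected with HIV-1 Ba-L across a range of MOIs, washed three times with PBS and cultured 7 days with 10 μM compound or equal-volume DMSO. On day 7 postinfection, supernatant RT activity was measured (and infectivity on TZM-bl cells). Cell lysates went to real-time PCR for LTR-gag DNA, normalised to albumin copies.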

In data set [2] the test system is MDM. As to the kind of experiment: Inhibition of Vpu ion channel in 0.05 MOI HIV1 Ba-L chronically infected in 14 days differentiated human MDM cells assessed as viral inhibition measured after treatment at 11 th day postinfection. Conditions: Human immunodeficiency virus 1. Type of data set: cell-based.
The nature of data set [3]: Inhibition of Vpu ion channel in HIV1 92TH001 in human MDM assessed as inhibition of vrius release. Details: species or system Human immunodeficiency virus 1.
Data set [4] relates to MDM. As to the kind of experiment: Inhibition of Vpu ion channel in 0.05 MOI HIV1 Ba-L acutely infected in 14 days differentiated human MDM cells assessed as reverse transcriptase activity after 21 days relative to control. Type of data set: cell-based. Conditions: Human immunodeficiency virus 1. A digest of the protocol: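 Day 14 MDM were acutely infected with HIV-1 Ba-L at MOI 0.05 for 3 h, washed three times with PBS, then cultured a further 7 days in DMEM10+ with 10 μM compound or equal DMSO. Virus release was measured as supernatant RT activity on day 21 of culture, relative to DMSO controls.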

For data set [5], the system named is Human immunodeficiency virus 1. As to the kind of experiment: Antiviral activity against HIV1 Ba-L in human MDM assessed as inhibition integration of virus to host cell genome at 10 nM. Type of data set: functional, organism-based.
Data set [6] concerns MDM. In words: Inhibition of Vpu ion channel in 0.001 MOI HIV1 Ba-L infected in 14 days differentiated human MDM cells assessed as viral inhibition by RT assay. Type of data set: cell-based. Details: scale not given: the % may be the effect or the level left. Conditions: Human immunodeficiency virus 1. A digest of the protocol: as §1
In data set [7] the test system is PBMC. In words: Inhibition of Vpu ion channel in 0.05 MOI HIV1 NL4-3 infected in human PBMC cells assessed as viral inhibition measured after 7 days by […]. Conditions: Human immunodeficiency virus 1.
A short description of data set [8]: Inhibition of Vpu ion channel in HIV1 92UG029 in human MDM assessed as inhibition of vrius release. Also on record: species or system Human immunodeficiency virus 1.
Data set [9] in a line: Inhibition of Vpu ion channel in HIV1 G-92NG003-G3 in human MDM assessed as inhibition of vrius release. Details: species or system Human immunodeficiency virus 1.
Data set [10] deals with Human immunodeficiency virus 1. In words: Inhibition of HIV1 Vpu ion channel activity. A digest of the protocol: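 Planar lipid bilayer of POPE:POPC (50:50) in n-decane, with 50 mM KCl in 10 mM MES […] in both chambers. Synthetic Vpu peptide (150 ng) was added to cis and trans sides with stirring. K+ current appeared at −100 mV and was recorded at −40 mV, filtered at 1 kHz. Mean currents were taken over 10–30 s before and after compound (40 μM).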

Data set [11] deals with Human immunodeficiency virus 1. As to the kind of experiment: Antiviral activity against HIV1 Ba-L in 14 days differentiated human MDM assessed as decrease in intracellular viral protein at 10 uM after 7 days by Western blot analysis. Type of data set: functional, organism-based. In outline:
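Day 14 MDM were chronically infected with HIV-1 Ba-L, then given 10 μM compound or DMSO and harvested on day 28. Lysates with equal total protein (checked by β-actin) were run on a 10% polyacrylamide gel and blotted to nitrocellulose. Blots were probed with HIV-1-seropositive human serum, then HRP anti-human IgG.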
Background: A western blot detects proteins with antibodies after separation by electrophoresis.

Data set [12] in a line: Selectivity index, ratio of TC50 for human MDM cells to EC50 for HIV1 98IN017 infected in human MDM cells. Type of data set: toxicity, cell-based. Conditions: read-out: Selectivity Index.
Data set [13] deals with MDM. As to the kind of experiment: Inhibition of Vpu ion channel in 0.001 MOI HIV1 Ba-L infected in 10 days differentiated human MDM cells assessed as viral inhibition by TZM-bl infectivity assay. Type of data set: cell-based. Conditions: Human immunodeficiency virus 1. In outline:
as §1

Data set [14] in a line: Cytotoxicity against human MDM cells assessed as cell viability at 0 to 10 uM by MTT assay. Type of data set: cell-based. Conditions: read-out: Activity. In outline: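 Infected day 14 MDM were exposed to compound, up to 10 μM in parallel antiviral assays or extended to 1,000 μM for TC50. On day 7, half the medium was removed and 100 μg MTT added per well for 5 h at 37°C. Formazan was dissolved in acidified isopropanol with 10% Triton X-100 and A560 read. Viability was expressed vs DMSO controls; TC50 by nonlinear regression (n = 3).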

Data set [15] deals with MT2. As to the kind of experiment: Inhibition of Vpu ion channel in 0.05 MOI HIV1 NL4-3 infected in MT2 cells assessed as viral inhibition measured at 10 uM after 7 days by […]. Conditions: Human immunodeficiency virus 1.
Data set [16] in a line: Selectivity index, ratio of TC50 for human MDM cells to EC50 for HIV1 93BR029 infected in human MDM cells. Type of data set: toxicity, cell-based. Conditions: read-out: Selectivity Index. In outline:
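Monocytes were adherence-isolated from seronegative PBMC and differentiated in DMEM with 10% human AB serum. Cells were infected with the R5 subtype F primary isolate (PBMC-grown). Antiviral effect was taken versus DMSO-treated controls. Toxicity was measured in parallel by MTT. The index is mean TC50 divided by mean EC50, from in-house experiments, n = 3.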

Data set [17] in a line: Selectivity index, ratio of TC50 for human MDM cells to EC50 for HIV1 5705.72 infected in human MDM cells. Type of data set: toxicity, cell-based. Conditions: read-out: Selectivity Index.
Data set [18] concerns Human immunodeficiency virus 2. As to the kind of experiment: Antiviral activity against 0.05 MOI HIV2 chronically infected in 7-14 days differentiated human MDM cells assessed as viral inhibition measured after 7 days. Type of data set: functional, organism-based. A digest of the protocol: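 Day 14 MDM from 3 seronegative donors were infected with HIV-2, or with HIV-1 Ba-L as a positive control, at MOI 0.05 for 7 days. Cells were then washed free of extracellular virus and cultured ± 10 μM compound for a further 7 days. Day 28 supernatants were assayed for RT activity by chemiluminescent ELISA, with recombinant RT as the standard.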

A short description of data set [19]: Inhibition of Vpu ion channel in HIV1 93BR029 in human MDM assessed as inhibition of vrius release. Also on record: species or system Human immunodeficiency virus 1.
Data set [20] can be described thus: Selectivity index, ratio of TC50 for human MDM cells to EC50 for HIV1 Ba-L infected in human MDM cells. Type of data set: toxicity, cell-based. Conditions: read-out: Selectivity Index. A digest of the protocol:
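Day-14 adherence-derived MDM from seronegative donors were infected with HIV-1Ba-L for 3 h, PBS-washed thrice, and cultured in DMEM10+ with compound (10 to 0 μM; DMSO vehicle). EC50 came from nonlinear regression of day-7 supernatant RT activity as % virus control (n = 6, triplicates). TC50 came from day-7 MTT (A560, % DMSO control), range extended to 1,000 μM (n = 3). SI = TC50/EC50.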

Data set [21] has as its system MDM. In words: Inhibition of Vpu ion channel in 0.05 MOI HIV1 Ba-L chronically infected in 7-14 days differentiated human MDM cells assessed as viral inhibition at 10 uM after 7 days post treatment. Type of data set: cell-based. Conditions: Human immunodeficiency virus 1. In outline: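 Chronic infection model: MDM were incubated with HIV-1 Ba-L for 3 h and left 7 days unwashed, then washed three times and given a single 10 μM dose (DMSO control). Supernatants were sampled routinely for RT activity. In the washout arm, compound was removed and cells kept drug-free for an additional 20 days.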

The subject of data set [22] is PM1. In words: Inhibition of Vpu ion channel in 0.05 MOI HIV1 NL4-3 infected in PM1 cells assessed as viral inhibition measured after 7 days by […]. Conditions: Human immunodeficiency virus 1.

Active and inactive are the calls of the source. The calls are words filed in the database; no cut-off is given here. A value given as a limit tells only on which side of the number the result lay.

Consider `Cn1cc(-c2cccc3cc(C(=O)NC(=N)N)ccc23)cn1`, for which the Activity in data set [1] was 98; in [4], under 6 U/ml; in data set [6], 77%; in data set [10] it was 40 µM. Moreover, the inhibition (usually the percentage by which the read-out fell short of the control) in [2] amounted to 86.3%; in [7], 95.8%; in [13], 98.1%; in [15], 24%; in [22], 93.1%. Besides, the EC50 (as a rule, the concentration that produces a half-maximal response) in [3] amounted to 1500 nM; in data set [8], 14.4 µM; in data set [9], 1600 nM; in data set [19] it was 1900 nM. For the same molecule, the result in data set [5] and in data set [21] was Active. Also, the outcome in data set [11] and in [18] was inactive. Besides, the selectivity ratio was determined as 4.8 in data set [12], 111 in data set [16], 39.3 in data set [17] and 126 in data set [20]. Besides, the viability at up to 10 µM in [14] is over 96%.
